Test results: ChEMBL document CHEMBL4387755 (Bioorg Med Chem, 2019)

Legend:
Type in all cases: functional, cell-based
[1] = molecular target: T1, Melatonin receptor type 1A (Homo sapiens, UniProt P48039); experiment: Agonist activity at MT1 receptor (unknown origin) expressed in HEK293 cells at 0.5 mM by Fluo-8 dye-based calcium assay relative to control
Method in brief: (§1)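 HEK293 cells grown at 37 °C, 5% CO2 in DMEM with 10% FBS and G418 (400 μg/mL). Seeded at 4 × 10⁴/well on Matrigel-coated plates and grown 24 h. Loaded with Fluo-8 calcium dye for 1 h. Compounds were dissolved in DMSO and diluted in HBSS, then added automatically. Fluorescence was read at room temperature (ex 485 nm, em 525 nm, cut-off 515 nm). Agonistic rate was measured at 0.5 mM.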

[2] = molecular target: T2, Melatonin receptor type 1B (Homo sapiens) (UniProt P49286); experiment: Agonist activity at MT2 receptor (unknown origin) expressed in HEK293 cells at 0.5 mM by Fluo-8 dye-based calcium assay relative to control; method in brief: as §1
T2 sequence (whole entry): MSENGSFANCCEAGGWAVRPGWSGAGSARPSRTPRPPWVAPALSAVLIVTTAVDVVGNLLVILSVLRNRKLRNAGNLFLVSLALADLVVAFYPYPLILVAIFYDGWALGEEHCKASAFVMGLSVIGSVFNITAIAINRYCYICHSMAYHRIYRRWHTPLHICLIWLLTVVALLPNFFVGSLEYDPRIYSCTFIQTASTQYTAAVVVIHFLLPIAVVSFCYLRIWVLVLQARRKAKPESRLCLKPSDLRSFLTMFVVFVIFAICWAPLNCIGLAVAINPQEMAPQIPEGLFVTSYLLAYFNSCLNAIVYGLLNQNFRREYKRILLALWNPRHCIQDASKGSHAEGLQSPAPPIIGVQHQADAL

[3] = molecular target: T3, Melatonin receptor type 1B (Homo sapiens, UniProt P49286); experiment: Agonist activity at MT2 receptor (unknown origin) expressed in HEK293 cells by Fluo-8 dye-based calcium assay
T3 sequence (P49286 whole entry): T2 sequence (whole entry)

[4] = molecular target: T1, Melatonin receptor type 1A; experiment: Agonist activity at MT1 receptor (unknown origin) expressed in HEK293 cells by Fluo-8 dye-based calcium assay

T1 sequence (P48039 whole entry): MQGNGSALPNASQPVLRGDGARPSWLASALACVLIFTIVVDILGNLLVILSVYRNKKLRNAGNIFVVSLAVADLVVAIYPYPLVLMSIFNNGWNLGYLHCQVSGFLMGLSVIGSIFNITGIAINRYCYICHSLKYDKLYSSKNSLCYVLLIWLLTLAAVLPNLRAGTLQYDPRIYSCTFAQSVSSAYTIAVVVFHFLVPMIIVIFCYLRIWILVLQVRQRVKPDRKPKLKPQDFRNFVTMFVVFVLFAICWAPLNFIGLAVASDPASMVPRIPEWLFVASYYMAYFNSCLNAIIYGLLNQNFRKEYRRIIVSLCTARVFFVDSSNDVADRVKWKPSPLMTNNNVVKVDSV

SMILES	Activity [1]	Activity [2]	EC50 [3]	EC50 [4]
Oc1ccc(Oc2ccc(O)cc2)cc1	45.9%	67.1%		
Oc1ccc(Cc2ccc(O)cc2)cc1	80.3%	103%	244 µM	237 µM
OC[C@H]1O[C@@H](Oc2ccc(Sc3ccc(O)cc3)cc2)[C@H](O)[C@@H](O)[C@@H]1O	-2.3%	-2.2%		
CCOCc1ccc(O)c(Cc2ccc(O)c(COCC)c2)c1	-11.2%	5.3%		
Oc1ccc(COCc2ccc(O)c(Cc3ccc(O)cc3)c2)cc1	25.1%	59.4%		
Oc1ccc(COc2ccc(Cc3ccc(O)cc3)cc2)cc1	-5.6%	15.3%		
CCOCc1ccc(O)c(Cc2ccc(O)c(Cc3ccc(O)cc3)c2)c1	-5.7%	-10.4%		
CCOCc1cc(Cc2ccc(O)cc2)c(O)c(Cc2ccc(O)c(Cc3ccc(O)cc3)c2)c1	-5.3%	29.5%		
CCOCc1ccc(O)c(Cc2ccc(O)cc2)c1	3.3%	38.3%		
Oc1ccc(Sc2ccc(O)cc2)cc1	44.6%	94.1%		
CC(=O)OC[C@H]1O[C@@H](Oc2ccc(Sc3ccc(O)cc3)cc2)[C@H](OC(C)=O)[C@@H](OC(C)=O)[C@@H]1OC(C)=O	0.3%	8.5%		
Oc1ccc(Cc2cc(Oc3ccc(O)cc3)ccc2O)cc1	37.1%	51.2%		
Oc1ccc(Cc2cc(Sc3ccc(O)cc3)ccc2O)cc1	31.3%	48.4%		
Oc1ccc(Cc2ccc(O)c(Cc3ccccc3Cc3ccccc3)c2)cc1	-2.3%	-6.7%		
CCOCc1cc(Cc2ccc(O)cc2)ccc1O	37%	117%		
CN(c1ccc(O)cc1)c1ccc(O)cc1	-9.5%	44.7%		
Oc1ccc(Cc2ccc(O)c(Cc3ccccc3)c2)cc1	-8.6%	-6.6%		
CC(=O)OC[C@H]1O[C@@H](Oc2ccc(Sc3ccc(O[C@@H]4O[C@H](COC(C)=O)[C@@H](OC(C)=O)[C@H](OC(C)=O)[C@H]4OC(C)=O)cc3)cc2)[C@H](OC(C)=O)[C@@H](OC(C)=O)[C@@H]1OC(C)=O	-0.4%	-3.6%		
Oc1ccc(Cc2ccc(O)c(Cc3ccc(O)cc3)c2)cc1	46.5%	134%		
